Consider ten compounds from ChEMBL document CHEMBL2401738, “Construction and functionalization of pyranone ring fused with pyran moiety: design and synthesis of novel pyrano[4,3-b]pyran-5(4H)-ones as potential inhibitors of sirtuins” (Bioorg Med Chem Lett, 2013).

Structures are written as SMILES.

For assay [1], the system named is Saccharomyces cerevisiae. As to the kind of experiment: Inhibition of Saccharomyces cerevisiae TEL::URA3 SIR2-mediated URA3 reporter gene silencing at 50 uM after 24 to 48 hrs in presence of 5-FOA relative to control. The procedure, abridged: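 Yeast strain with telomere-integrated URA3 reporter. Sir2 silencing of URA3 allows growth in 5-fluoroorotic acid, and inhibition of the yeast SIRT1 homologue Sir2 is scored by reduced growth in 5-FOA. Stereoisomer mixtures were tested unseparated at a single fixed concentration of 50.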
Background: A reporter such as luciferase makes a cellular process visible.

Assay [2] in a line: (§1) Inhibition of Saccharomyces cerevisiae TEL::URA3 SIR2-mediated URA3 reporter gene silencing after 24 to 48 hrs in presence of 5-FOA. The gist of the method:
(§2)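 Yeast cell-based reporter silencing assay with URA3 integrated in the telomeric region. Sir2-mediated silencing of URA3 permits growth in 5-fluoroorotic acid, so Sir2 inhibition is read as loss of growth on 5-FOA. Compounds were tested as unseparated stereoisomer mixtures over a dose range, and IC50 was taken from the dose-response.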

In assay [3] the test system is Saccharomyces cerevisiae. The description is as §1. The procedure, abridged:
as §2

The inhibition is the change of the read-out against control, counted positive when it falls. On to `CC1(C)CC(=O)C2=C(C1)Oc1c(I)c(-c3ccccc3)oc(=O)c1C2c1ccco1` (configuration not stated), for which the inhibition with Saccharomyces cerevisiae [1] was determined as 15.3%. The same measure, in the same setting: in the case of `COc1ccc(C2C3=C(CC(C)(C)CC3=O)Oc3c(I)c(-c4ccccc4)oc(=O)c32)cc1` (configuration not stated) it was 32.4%.

By IC50 is commonly meant the concentration that gives 50% inhibition. As for `CCC1C2=C(CC(C)(C)CC2=O)Oc2c(I)c(-c3ccccc3)oc(=O)c21` (configuration not stated), the inhibition was 43.9% with Saccharomyces cerevisiae [1] and “Dose-dependent effect” in the assay on Saccharomyces cerevisiae [3]. The IC50 in assay [2] came to 78 µM. Take `CC1(C)CC(=O)C2=C(C1)Oc1c(-c3ccccc3)c(-c3ccccc3)oc(=O)c1C2c1cccc(O)c1` (configuration not stated): the inhibition in the assay on Saccharomyces cerevisiae [1] came out at 3.3%.

Take `CC1(C)CC(=O)C2=C(C1)Oc1c(I)c(-c3ccccc3)oc(=O)c1C2c1cccs1` (configuration not stated): in the assay with Saccharomyces cerevisiae [1], the inhibition was 43.2%.

As for `CCOC(=O)C1=C(C)Oc2c(-c3ccc(O)cc3)c(-c3ccccc3)oc(=O)c2C1c1cccc(F)c1` (configuration not stated), the inhibition in the assay with Saccharomyces cerevisiae [1] stood at 1.51%. As for `CCCCC#Cc1c(-c2ccccc2)oc(=O)c2c1OC1=C(C(=O)CC(C)(C)C1)C2c1cccc(O)c1` (configuration not stated), the inhibition with Saccharomyces cerevisiae [1] was determined as 1.01%. For `CCOC(=O)C1=C(C)Oc2c(I)c(-c3ccccc3)oc(=O)c2C1c1cccc(F)c1` (configuration not stated), in the assay on Saccharomyces cerevisiae [1], the inhibition is 0.5%.

For the compound `CC1(C)CC(=O)C2=C(C1)Oc1c(I)c(-c3ccccc3)oc(=O)c1C2c1ccc(F)cc1` (configuration not stated), in the assay with Saccharomyces cerevisiae [1], the inhibition was 49.5%.

Regarding `CC1(C)CC(=O)C2=C(C1)Oc1c(I)c(C3(O)CCCCC3)oc(=O)c1C2c1ccc(F)cc1` (configuration not stated), in the assay on Saccharomyces cerevisiae [1], the inhibition is 25.3%.
